TAAR1 antag: human TAAR1 antagonists, primary screen, Fluo-8 calcium fluorescence, CHO RD-HGA16 cells; inhibition, % at 3 µM; antagonist; 360,000 compounds, 1.5% hits; Trace amine-associated receptor 1 (Homo sapiens), Q96RJ0;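 active = inhibition above a per-plate cutoff, the mean inhibition of test compounds on that plate plus 3 SD, cut at about 49% in these data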;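 also: 0% = DMSO plus EC80 beta-PEA response and 100% = DMSO alone without agonist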
Target sequence (Q96RJ0 whole entry, looked up): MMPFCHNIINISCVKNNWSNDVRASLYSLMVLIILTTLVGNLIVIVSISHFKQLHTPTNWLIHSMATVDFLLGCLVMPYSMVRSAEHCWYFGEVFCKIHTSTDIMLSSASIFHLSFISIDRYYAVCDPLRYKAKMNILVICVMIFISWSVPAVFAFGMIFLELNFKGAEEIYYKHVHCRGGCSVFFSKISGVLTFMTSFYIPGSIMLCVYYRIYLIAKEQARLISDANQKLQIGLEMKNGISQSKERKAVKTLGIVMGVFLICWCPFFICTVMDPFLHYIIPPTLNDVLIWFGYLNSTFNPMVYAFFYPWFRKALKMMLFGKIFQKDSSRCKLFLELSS
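Material: CHO RD-HGA16 cells bearing hTAAR1; compound dosing: one-point dosing, 3 µM nominal final; schedule: dye loading 75 min at 37 °C, then 30 min room temperature; measured by: calcium fluorescence with Fluo-8; control set: vehicle and agonist controls; replication: n of 1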
CHO parental Ca: ATP-evoked calcium signal inhibitors, parental CHO, primary screen, counter-screen for OX1R antagonist project, cell-based, fluorescence, Fluo-8 calcium dye; parental CHO-K1, ATP-induced calcium, Fluo-8 fluorescence; inhibition, % at 5.6 µM; 330,000 compounds, 0.63% hits;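 active = inhibition above that plate's mean sample inhibition plus 3 SD, cut at about 26% in these data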;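 also: 0% = ATP-challenged DMSO wells and 100% = DMSO wells without ATP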
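Material: parental CHO cells / Compound: single nominal dose of 5.6 µM per compound / Signal: Fluo-8 fluorescence / Replicates: singlicate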
TAAR1 agonist: human TAAR1 agonists, primary screen, Fluo-8 calcium fluorescence, CHO RD-HGA16 cells; Trace amine-associated receptor 1 (Homo sapiens), Q96RJ0; vehicle wells 0%, saturating PEA agonist 100%; activation, % at 3 µM; 360,000 compounds, 0.99% hits;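 active = activation above the mean activation of all test compounds in the run plus 3 SD, cut at about 38% in these data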
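Benchmarks: low control DMSO, high control PEA (EC100); System: CHO RD-HGA16 cells carrying human TAAR1 plus Gα16; Detection: Fluo-8 fluorescence, 5 s baseline then 140 s kinetic read; Schedule: 17-24 h plating, Fluo-8 75 min 37 °C, 30 min RT; Read-out basis: % activation from peak over basal fluorescence ratio, DMSO-to-PEA scaled.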
OX1R antag-1: antagonists of human orexin 1 receptor (OX1R). Orexin/Hypocretin receptor type 1 (Homo sapiens), O43613. OX1R-expressing cells, FRET antagonist read-out. inhibition, % at 6.6 µM. 330,000 compounds, 1.8% hits; in the data active = inhibition mostly above about 38%, no sharp cut-off; inactive = mostly below about 40%;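 also: 0% = agonist challenge alone and 100% = reference antagonist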
OX1R antag-2: OX1R (HCRTR1) antagonists, primary screen, fluorescence, CHO/OX1R cells, Fluo-8 calcium, orexin A; 330,000 compounds, 0.43% hits; inhibition, % at 5 µM; AID 434989, 2010; Fluo-8 calcium fluorescence;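 active = inhibition above its plate's threshold, mean inhibition of all tested compounds on the plate plus 3 SD, cut at about 37% in these data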;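 also: 0% = orexin A challenge wells and 100% = SB-334867-A antagonist wells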
GPR7 antag: GPR7 receptor antagonists, primary screen, cell-based, fluorescence, single concentration; Neuropeptides B/W receptor type 1 (Homo sapiens), P48145; GPR7-expressing cells, fluorescence antagonist assay; inhibition, % at 4.4 µM; 290,000 compounds, 1.1% hits; AID 1861, 2009; in the data active = inhibition above about 16%, passing the limit was not always enough;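 also: cells stimulated with the agonist NPW; 0% = agonist with vehicle and 100% = vehicle without agonist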
Target sequence (P48145 whole entry, looked up): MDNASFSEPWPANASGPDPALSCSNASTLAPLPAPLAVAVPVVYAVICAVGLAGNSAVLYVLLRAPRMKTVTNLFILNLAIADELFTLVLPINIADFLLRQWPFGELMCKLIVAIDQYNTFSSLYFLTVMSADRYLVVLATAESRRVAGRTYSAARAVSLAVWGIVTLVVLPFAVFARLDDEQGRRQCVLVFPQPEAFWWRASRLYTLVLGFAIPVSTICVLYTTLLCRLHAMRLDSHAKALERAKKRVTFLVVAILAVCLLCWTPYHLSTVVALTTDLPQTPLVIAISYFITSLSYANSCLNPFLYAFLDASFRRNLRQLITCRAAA
* hit, by the source's call; · = not tested or not shown. Sampled rows, rich in hits. Any-hit rate of the full collection: about 4.6%.

SMILES	TAAR1 antag	CHO parental Ca	TAAR1 agonist	OX1R antag-1	OX1R antag-2	GPR7 antag
O=C(Nc1ccccc1)c1cc(C2CCCCN2C(=O)c2ccccc2)on1 (stereo unspecified)	-5.1	·	2.0	·	·	·
O=C(NCc1cccc(Cl)c1)c1cccc2c(-c3cccnc3)coc12	55.3*	·	6.1	·	·	·
CC[N+]1=C(C)C(C)(C)c2cc(C)ccc21	16.8	63.9*	2.1	43.3	70.0*	0.8
O=C(NCc1cccc(C(F)(F)F)c1)c1cc(Cl)ccc1Cl	18.4	-16.5	-0.3	10.1	-22.7	4.1
CC(C)c1c(C(=O)N/N=C/c2ccncc2)nnn1-c1nonc1N	10.6	13.7	3.3	10.5	-13.3	6.3
N#CC1=C(N)Oc2cc3ccccc3cc2C1c1cccnc1 (stereo unspecified)	-14.3	-16.8	7.4	25.0	-16.2	2.9
COc1ccccc1CNc1nc(NCc2ccccc2)nc2ccsc12	95.4*	·	50.5*	·	·	·
CC(C)(C)OC(=O)N[C@@H](Cc1ccccc1)c1nnc(S(=O)(=O)Cc2ccccc2)o1	20.6	31.9*	9.6	20.0	29.7	17.4
C#CCn1c(S(=O)(=O)Cc2ccc(F)cc2)nc(-c2ccccc2)c1-c1ccccc1	4.0	-18.9	2.1	40.1*	-19.8	-8.5
OC(c1ccccc1)c1nc(-c2cccc(C(F)(F)F)c2)cs1 (stereo unspecified)	11.8	·	3.4	·	·	·
Cc1ccc(C)c(N2CCN(C(=O)COc3cc(=O)n(C)c4ccccc34)CC2)c1	23.6	-5.0	10.5	10.3	-19.6	-9.7
Cc1cc([N+](=O)[O-])cc2ncccc12	6.2	5.8	-0.9	69.0*	-0.5	-4.2
CC(C)NS(=O)(=O)c1cccc2nsnc12	-10.9	-3.7	2.7	71.8*	-7.0	-12.3
CCCCCCn1c(=O)n2n(c1=O)[C@@H]1CN(S(=O)(=O)c3ccc(C)cc3)C[C@]1(O)[C@@H](OC(=O)Nc1cccs1)C2	-21.2	·	-0.6	·	·	·
Cc1cccn2c(=O)c3cc(C(=O)NCC4CCCO4)c(=N)n(Cc4cccnc4)c3nc12 (stereo unspecified)	6.1	-3.3	5.5	60.0*	-24.2	5.3
Nc1cc(OC(=O)c2cccs2)nn1S(=O)(=O)c1ccccc1	18.4	-7.7	39.7*	28.1	-4.3	-12.3
O=C(CN1CCN(Cc2ccccc2)CC1)Nc1cccc(Cl)c1Cl	-22.4	·	0.5	·	·	·
Cc1cc(C)c2c(=O)n(CC(=O)NCCCN3CCN(c4ccccc4F)CC3)sc2n1	·	44.7*	·	2.3	38.7	2.2
O=C(NCCCNc1ccnc2cc(Cl)ccc12)c1ccccc1F	-5.3	-22.2	0.5	9.6	-41.8	4.6
Cc1ccccc1CS(=O)(=O)c1nnc([C@H](Cc2ccccc2)NC(=O)OC(C)(C)C)o1	23.1	50.8*	2.0	1.4	34.1	-0.1
CN(C)S(=O)(=O)c1cc(C(=O)Nc2ccccc2C(=O)NC2CC2)ccc1Cl	37.5	-31.4	9.7	-5.5	1.8	·
Cc1n[nH]c(=O)nc1NCCc1ccccc1	0.3	5.3	40.4*	15.6	-2.0	2.7
Cc1ccc2nc(N(CCCN(C)C)C(=O)COc3ccc(Cl)cc3)sc2c1	9.5	-1.9	44.5*	0.6	-11.7	-6.9
COc1cc2c(cc1OC)[C@@]1(c3ccccc3)CCCC[C@H]1[C@@H]2NC(=O)C(F)(F)F	-18.1	·	1.1	·	·	·
COc1ccccc1CNC(=O)C(NS(=O)(=O)c1cccc2nsnc12)C(C)C (stereo unspecified)	-21.5	-18.0	-1.4	76.2*	-8.8	-6.7
SMILES	TAAR1 antag	CHO parental Ca	TAAR1 agonist	OX1R antag-1	OX1R antag-2	GPR7 antag
O=C(Nc1ccccc1)C1CCCN1S(=O)(=O)c1ccc(Br)cc1 (stereo unspecified)	-29.8	-11.9	-0.3	64.0*	16.5	-13.6
CCOC(=O)[C@]12CCCC=C1N(Cc1ccccc1)C(=O)[C@H](CC(=O)NCCCCc1ccccc1)C2	-5.8	·	9.6	·	·	·
CCc1cc2cccc(C)c2nc1SCC(=O)c1ccc(NC(C)=O)cc1	-11.8	-13.6	11.3	52.6*	33.6	3.4
O=C(Nc1ccccc1O)c1ccccc1O	0.4	37.3*	10.4	13.2	8.8	-2.3
CCc1cc(OCCCCNCc2ccccc2)ccc1Cl	25.4	-0.3	41.5*	9.0	-14.5	0.6
COc1ccc(/C=C/C(=O)c2cc(F)ccc2OC(=O)c2ccccc2OC)cc1OC	7.3	·	10.3	·	·	16.5*
COc1ccc(CCn2c(=N)c(C(=O)NCC3CCCO3)cc3c(=O)n4cccc(C)c4nc32)cc1 (stereo unspecified)	11.3	-16.7	3.7	35.0*	-38.0	-22.5
O=C(c1ccc(-c2ccc(Cl)cc2)o1)N1CCN(c2ccc([N+](=O)[O-])cc2Cl)CC1	-6.5	37.2*	6.0	16.6	6.2	-4.3
O=C(CSCC(=O)NN=Cc1ccccc1)NN=Cc1ccccc1	-12.0	·	30.6	·	·	·
COC(=O)[C@]12CCCCC=C1N(Cc1ccc(Cl)cc1Cl)C(=O)[C@H](CC(=O)NCc1cccs1)C2	13.3	·	2.4	·	·	·
C[C@@H]1Cn2cnc(C(=O)N3CCN(C(=O)OC(C)(C)C)CC3)c2C(=O)N1	-10.5	·	1.4	·	·	·
COc1cc(OC)cc(-c2nnc(SCc3c(F)cccc3Cl)o2)c1	29.6	37.6*	2.4	33.3	-18.4	11.4
COC(=O)C1=C(C)N(Cc2ccccc2C(F)(F)F)C(=NCC2CC2)NC1c1ccc(C(F)(F)F)cc1 (stereo unspecified)	17.9	·	12.4	·	·	·
Nc1ncnc(Sc2ccc(Cl)cc2)c1[N+](=O)[O-]	-12.5	6.5	8.7	29.1	0.3	10.1
COCCNC(=S)N(C)[C@H]1C[C@H]2c3[nH]c4cccc(-c5ccccc5)c4c3CCN2C(=O)[C@H]1[C@H](C)O	-7.4	·	0.5	·	·	·
Cc1ccc(C(=O)N2CCC[C@@H]2C(=O)N2CCC[C@@H]2C(=O)NCc2ccccc2)cc1C	3.1	·	-0.2	·	·	·
C=C1CCN(c2ccc(C(=O)O)cc2[N+](=O)[O-])CC1	·	-6.0	·	69.8*	-15.3	·
CN1C(c2ccccc2)CC(C)(O)CC1c1ccccc1 (stereo unspecified)	-13.3	·	0.3	·	·	·
Cc1nccc(-c2cccc(N/N=C(\C#N)C(=O)c3ccccc3)c2)n1	-21.0	6.7	2.6	68.8	-14.9	-25.3
Cc1onc(-c2ccccc2)c1C(=O)NCC1CCN(C(=O)C(=O)c2cccs2)CC1	-10.6	·	-0.1	·	·	·
